# Data published in ChEMBL document CHEMBL1129282, “High-affinity partial agonist imidazo[1,5-a]quinoxaline amides, carbamates, and ureas at the gamma-aminobutyric acid A/benzodiazepine receptor complex” (J Med Chem, 1996).
# Active and inactive are the calls of the source.
# Columns and labels:
# Mus musculus [1] = assay: Ethanol potentiation activity was measured as loss of righting reflex in male CF-1 mice after oral administration; assay type: functional
# Mus musculus [2] = assay: In vivo antagonistic activity against benzodiazepine in mice after ip administration; assay type: functional
# Method in brief: (§1)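 Male CF-1 mice injected ip simultaneously with triazolam 1 mg/kg and test compound starting at […], in 0.25% aqueous methyl cellulose. Loss of traction scored 15 min later. Absence of triazolam effect indicated antagonism; lower doses at 0.5 log intervals then tested to establish ED50.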
# [3] = target: GABA-A receptor; anion channel (Rattus norvegicus) (UniProt O09028+P15431+P18506+P18508+P19969+P20236+P23574+P23576+P28471+P28473+P30191+P62813+P63079+P63138+Q91ZM7+Q9ES14); conditions: Brain, Brain membranes
# Rattus norvegicus [4] = assay: Antagonistic activity against metrazole-induced clonic convulsions in rat after ip injection; assay type: functional
# [5] = target: T1, GABA A receptor alpha-3/beta-2/gamma-2 (Homo sapiens, UniProt P18507+P34903+P47870); assay: (§2) Displacement of [3H]flunitrazepam from GABA-A receptor alpha-3-beta-2-gamma-2 subunits expressed in Sf9 cells
# T1 sequence (P47870 whole entry): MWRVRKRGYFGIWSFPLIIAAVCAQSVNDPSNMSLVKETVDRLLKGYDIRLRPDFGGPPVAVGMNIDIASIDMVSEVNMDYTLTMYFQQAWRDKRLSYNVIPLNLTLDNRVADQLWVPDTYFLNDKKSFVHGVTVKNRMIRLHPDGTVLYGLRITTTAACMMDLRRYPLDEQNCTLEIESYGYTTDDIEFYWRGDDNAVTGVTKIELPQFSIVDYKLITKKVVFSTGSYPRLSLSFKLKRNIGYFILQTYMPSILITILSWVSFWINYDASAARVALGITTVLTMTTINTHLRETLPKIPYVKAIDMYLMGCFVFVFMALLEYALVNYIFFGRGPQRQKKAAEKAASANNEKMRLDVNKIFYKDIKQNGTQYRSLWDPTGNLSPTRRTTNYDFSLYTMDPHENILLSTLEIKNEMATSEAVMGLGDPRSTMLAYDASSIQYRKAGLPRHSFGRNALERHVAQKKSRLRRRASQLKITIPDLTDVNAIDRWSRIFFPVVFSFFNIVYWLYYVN
# T1 sequence (P18507 whole entry): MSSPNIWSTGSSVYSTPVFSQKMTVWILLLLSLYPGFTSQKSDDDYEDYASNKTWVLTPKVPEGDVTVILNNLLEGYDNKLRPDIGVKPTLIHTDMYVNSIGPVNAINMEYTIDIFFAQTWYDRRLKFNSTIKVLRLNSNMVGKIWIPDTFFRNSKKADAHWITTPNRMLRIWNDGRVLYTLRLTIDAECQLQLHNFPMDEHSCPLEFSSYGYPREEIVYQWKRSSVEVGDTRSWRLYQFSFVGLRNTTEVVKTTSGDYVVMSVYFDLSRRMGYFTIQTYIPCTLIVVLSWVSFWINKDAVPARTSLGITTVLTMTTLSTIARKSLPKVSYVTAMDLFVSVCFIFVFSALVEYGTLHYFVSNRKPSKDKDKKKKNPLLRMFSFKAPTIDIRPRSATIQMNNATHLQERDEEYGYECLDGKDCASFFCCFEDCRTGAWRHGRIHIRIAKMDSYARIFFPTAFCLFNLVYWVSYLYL
# T1 sequence (P34903 whole entry): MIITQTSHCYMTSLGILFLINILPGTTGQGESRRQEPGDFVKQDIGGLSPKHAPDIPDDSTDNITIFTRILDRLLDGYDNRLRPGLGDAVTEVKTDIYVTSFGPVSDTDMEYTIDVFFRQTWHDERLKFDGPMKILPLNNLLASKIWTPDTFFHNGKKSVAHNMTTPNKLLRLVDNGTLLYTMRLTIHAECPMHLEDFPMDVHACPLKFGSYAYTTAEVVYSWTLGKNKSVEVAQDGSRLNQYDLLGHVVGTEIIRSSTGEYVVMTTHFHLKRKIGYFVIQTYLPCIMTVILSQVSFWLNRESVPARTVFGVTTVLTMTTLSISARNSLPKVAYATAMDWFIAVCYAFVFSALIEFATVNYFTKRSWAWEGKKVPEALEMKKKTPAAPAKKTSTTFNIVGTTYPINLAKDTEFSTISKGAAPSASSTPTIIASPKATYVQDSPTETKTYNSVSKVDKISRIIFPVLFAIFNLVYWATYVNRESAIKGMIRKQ
# Method in brief: (§3)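 Membranes from Sf-9 cells infected (MOI 3) with baculoviruses for α1, α3 or α6 plus β2 and γ2 subunits, harvested 60 h postinfection. Binding in normal saline with 6 nM [3H]flunitrazepam (α1, α3) or [3H]Ro 15-4513 (α6), 50 µg membrane protein, varying test ligand. Incubated 60 min at 4 °C, filtered, scintillation counted.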
# Rattus norvegicus [6] = species on record: Rattus norvegicus; assay: In vitro [36Cl]-uptake in rat cerebrocortical synaptoneurosomes; assay type: functional; design: unit not given here
# Method in brief: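 Rat cerebrocortical synaptoneurosomes (1 mg protein) preincubated 5 min at 30 °C, then mixed with medium containing 0.2 µCi Na36Cl/mL, 118 mM NaCl, 5 mM KCl, 1.8 mM MgSO4, 20 mM Hepes/Tris pH 7.0, ± drug (methanol ≤0.4%). Uptake stopped after 5 s with ice-cold buffer, rapid filtration, four washes, radioactivity counted.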
# [7] = target: T2, GABA-A receptor; alpha-1/beta-2/gamma-2 (Homo sapiens, UniProt P14867+P18507+P47870); assay: (§4) Displacement of [3H]Flunitrazepam from GABA-A receptor alpha-1-beta-2-gamma-2 subunits expressed in Sf9 cells
# T2 sequence (P14867 whole entry): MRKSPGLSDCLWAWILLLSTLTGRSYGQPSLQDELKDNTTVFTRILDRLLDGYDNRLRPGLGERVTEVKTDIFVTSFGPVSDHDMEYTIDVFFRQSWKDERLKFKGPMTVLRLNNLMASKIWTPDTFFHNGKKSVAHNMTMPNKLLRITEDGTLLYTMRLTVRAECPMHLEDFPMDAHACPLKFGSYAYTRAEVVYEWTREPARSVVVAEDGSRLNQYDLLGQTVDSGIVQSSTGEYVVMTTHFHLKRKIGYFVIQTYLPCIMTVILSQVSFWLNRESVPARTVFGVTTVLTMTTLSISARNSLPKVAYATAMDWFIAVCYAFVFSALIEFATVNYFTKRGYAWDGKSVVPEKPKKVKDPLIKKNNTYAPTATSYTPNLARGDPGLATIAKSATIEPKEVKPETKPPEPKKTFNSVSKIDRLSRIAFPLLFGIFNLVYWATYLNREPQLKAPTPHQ
# T2 sequence (P47870 whole entry): T1 sequence (P47870 whole entry)
# T2 sequence (P18507 whole entry): T1 sequence (P18507 whole entry)
# Mus musculus [8] = species on record: Mus musculus; assay: Acute electroshock physical dependence activity was evaluated; A=Active; assay type: functional, organism-based
# Method in brief: (§5)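 Male CF-1 mice, 10/group, dosed sc twice daily (0800, and 1600 at twice the 0800 dose) for 3 days. 24 h after last dose, iv flumazenil 2.5 mg/kg in 5% aqueous N,N-dimethylacetamide. Electroshock seizure threshold (MA50) measured 5 min later versus saline-treated, flumazenil-injected controls. Compound scored active if threshold lowered beyond control interval.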
# Mus musculus [9] = assay: Ethanol potentiation activity was measured as loss of traction response in male CF-1 mice after oral administration; assay type: functional
# [10] = target: GABA-A receptor; anion channel; assay: Inhibition of [3H]flunitrazepam binding to GABA-A receptor of rat cortical membranes; assay type: cell membranes, Membrane
# [11] = target: T2, GABA-A receptor; alpha-1/beta-2/gamma-2; assay: as §4; design: species or system insect
# Method in brief: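 Equilibrium competition binding on membranes from Sf-9 cells co-infected (MOI 3) with baculoviruses for α1, β2 and γ2 subunits, harvested 60 h postinfection. Assay in normal saline with 6 nM [3H]flunitrazepam, 50 µg membrane protein and varying test ligand concentrations. Incubated 60 min at 4 °C, filtered over glass fiber, washed four times with cold saline, then scintillation counted.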
# [12] = target: T3, GABA A receptor alpha-6/beta-2/gamma-2 (Homo sapiens, UniProt P18507+P47870+Q16445); assay: Displacement of [3H]-Ro-15-4513 from GABA-A receptor alpha-6-beta-2-gamma-2 subunits expressed in Sf9 cells; method in brief: as §3
# Mus musculus [13] = assay: In vivo antagonistic activity against benzodiazepine in mice; assay type: functional; method in brief: as §1
# Mus musculus [14] = species on record: Mus musculus; assay: Ethanol potentiation was measured against LORR; assay type: functional
# Method in brief: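 Male CF-1 mice given 7.5 mL/kg 50% aqueous ethanol orally with test compound sc simultaneously (in 0.25% aqueous methyl cellulose). After 30 min, scored for loss of traction (hindlimb placement on wire within 10 s) and loss of righting reflex (no righting within 10 s). Six mice/dose; active compounds retested at several doses for ED50.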
# Mus musculus [15] = species on record: Mus musculus; assay: Acute electroshock physical dependence activity was evaluated; IA=Inactive; assay type: functional, organism-based; method in brief: as §5
# [16] = target: T2, GABA-A receptor; alpha-1/beta-2/gamma-2; assay: Displacement of [3H]flunitrazepam from GABA-A receptor alpha-1-beta-2-gamma-2 subunits expressed in Sf9 cells; method in brief: as §3
# [17] = target: GABA-A receptor alpha-1/beta-2/gamma-2 (Homo sapiens); assay: Binding affinity towards [3H]Fnz in alpha-1-beta-2-gamma-2 subtype was measured
# [18] = target: T1, GABA A receptor alpha-3/beta-2/gamma-2; assay: as §2; remark: listed apart in the source
# Method in brief: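 Sf-9 cells were co-infected with baculoviruses for α3, β2 and γ2 subunits at MOI 3 and harvested 60 h postinfection to prepare membranes. Binding used 6 nM [3H]flunitrazepam, 50 µg membrane protein and varying test ligand concentrations in normal saline (NaCl/KCl/MgCl2/CaCl2/Hepes, pH 7.2). Incubation ran 60 min at 4 °C, followed by glass-fibre filtration, four cold-saline washes and scintillation counting.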
# [19] = target: T3, GABA A receptor alpha-6/beta-2/gamma-2; assay: Displacement of [3H]Ro-154513 from GABA-A receptor alpha-6-beta-2-gamma-2 subunits expressed in Sf9 cells; method in brief: as §3
# Mus musculus [20] = assay: Acute electroshock physical dependence activity was evaluated; A=Active at 15 mg/Kg; assay type: functional, organism-based
# T3 sequence (Q16445 whole entry, one chain of several): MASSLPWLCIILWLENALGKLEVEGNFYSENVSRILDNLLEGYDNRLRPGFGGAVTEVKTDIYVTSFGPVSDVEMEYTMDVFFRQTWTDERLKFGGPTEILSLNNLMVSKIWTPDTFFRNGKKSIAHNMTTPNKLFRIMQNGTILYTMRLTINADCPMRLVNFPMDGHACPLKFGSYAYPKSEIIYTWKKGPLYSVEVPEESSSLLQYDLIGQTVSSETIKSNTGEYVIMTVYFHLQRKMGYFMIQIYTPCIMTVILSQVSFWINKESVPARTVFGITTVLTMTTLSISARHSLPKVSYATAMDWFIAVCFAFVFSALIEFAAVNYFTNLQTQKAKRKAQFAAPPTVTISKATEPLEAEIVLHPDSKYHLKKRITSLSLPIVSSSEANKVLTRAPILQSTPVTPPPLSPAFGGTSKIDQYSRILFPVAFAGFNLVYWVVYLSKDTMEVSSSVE
SMILES,ED50 (Mus musculus [1]) [mg/kg],[35S] TBPS shift [3],ED50 (Rattus norvegicus [4]) [mg/kg],Ki [5] [nM],36Cl- uptake (Rattus norvegicus [6]),Ki [7] [nM],ED50 (Mus musculus [9]) [mg/kg],Ki [10] [nM],Ki [12] [nM],Ki [16] [nM],also measured
O=C(N1CCOCC1)N1Cc2c(-c3noc(C4CC4)n3)ncn2-c2ccc(F)cc21,> 30,0.96,6.2,0.7,1.1,0.3,2,0.68,,,ED50 (Mus musculus [2]): 1 mg/kg; A (Mus musculus [8]): Active
CCOC(=O)c1ncn2c1CN(C)C(=O)c1cc(N=[N+]=[N-])ccc1-2 [Ro-154513],,,,,,,,,,,Ki [11]: 15 nM
O=C(N1CCOCC1)N1Cc2c(-c3noc(C4CC4)n3)ncn2-c2cccc(F)c21,,0.66,6.2,0.51,0.42,0.17,,0.48,13,,Activity (Mus musculus [8]): Active
CC(C)n1c(=O)c2c(-c3noc(C4CC4)n3)ncn2c2ccccc21 [PANADIPLON],,0.06,1.6,5.7,0.04,3.5,6.6,1.6,603,,ED50 (Mus musculus [13]): 1.7 mg/kg; ED50 (Mus musculus [14]): > 30 mg/kg; Activity (Mus musculus [15]): inactive
O=C(N1CCOCC1)N1Cc2c(-c3noc(C4CC4)n3)ncn2-c2ccc(Cl)cc21,,0.71,,,1,,,2.3,,0.22,Ki [17]: 2 nM
O=C(c1ccccc1)N1Cc2c(-c3noc(C4CC4)n3)ncn2-c2ccccc21,,0.54,42,,,0.3,,,1140,,
CN(C)C(=O)N1Cc2c(-c3noc(C4CC4)n3)ncn2-c2ccccc21 [PNU-91571],> 30,0.69,21,,0.68,,27,1,,1.7,ED50 (Mus musculus [2]): 1 mg/kg; Ki [18]: 3.5 nM; Activity (Mus musculus [15]): inactive
CC(=O)N1Cc2c(-c3noc(C4CC4)n3)ncn2-c2ccccc21,,0.94,35,,,,,,,2.7,Ki [19]: 124 nM
CN1C(=O)CN=C(c2ccccc2)c2cc(Cl)ccc21 [DIAZEPAM],0.86,,0.5,,1,,0.54,,> 7000,,Activity (Mus musculus [20]): Active
CCNC(=O)N1Cc2c(-c3noc(C4CC4)n3)ncn2-c2ccccc21,> 30,0.72,5.3,,0.22,,> 30,3.5,,4.5,ED50 (Mus musculus [2]): > 30 mg/kg; Ki [18]: 15 nM; Activity (Mus musculus [15]): inactive
Cc1cccc2c1N(C(=O)N1CCOCC1)Cc1c(-c3noc(C4CC4)n3)ncn1-2,,0.51,5.2,30,0.7,4.7,,4.6,,,
